SMILES strings stand for the structures.

This assay has as its system HL-60. The experiment in a line: Cytotoxicity against human HL60 cells after 72 hrs by MTT assay. Type of assay: functional, cell-based. Particulars: HL-60, 72 h. The method, boiled down:
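HL-60 leukemia cells kept in RPMI 1640 with 10% fetal bovine serum, L-glutamine, 100 units/mL penicillin and 100 μg/mL streptomycin. Cells at 3 × 10^4 cells/mL exposed continuously to compound for 72 h. Growth read by MTT reduction. IC50 (50% inhibition) calculated from each compound's dose–response curve.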
On the technique in general: Tetrazolium assays rely on reduction of a dye to a coloured formazan, in cell work by metabolically active cells.
In general, IC50 refers to the concentration that inhibits the measured activity by half. Lower therefore signals greater potency in that assay. On to `COc1ccc(C(=O)O[C@H]2[C@H](O[C@@H]3[C@@H](OC(C)=O)[C@H](O[C@H]4C[C@H]5[C@@H]6CC=C7C[C@@H](O)CC[C@]7(C)[C@H]6CC[C@]5(C)[C@@]4(O)[C@H](C)C(=O)CCC(C)C)OC[C@@H]3O)OC[C@@H](O[C@@H]3O[C@H](CO)[C@@H](O)[C@H](O)[C@H]3O)[C@@H]2O)cc1OC`, for which the IC50 stood at 16 nM.
With `CC(C)CCC(O)[C@@H](C)[C@@]1(O)[C@@H](O[C@@H]2OC[C@H](O)[C@H](O[C@@H]3OC[C@@H](O)[C@H](O)[C@H]3O)[C@H]2O)C[C@H]2[C@@H]3CC=C4C[C@@H](O)CC[C@]4(C)[C@H]3CC[C@@]21C` (stereo partly drawn) the figure was 8300 nM; with `CC(C)CCC(=O)[C@@H](C)[C@@]1(O)[C@@H](O[C@@H]2OC[C@H](O)[C@H](O[C@@H]3OC[C@@H](O[C@@H]4O[C@H](CO)[C@@H](O)[C@H](O)[C@H]4O)[C@H](O)[C@H]3O)[C@H]2O)C[C@H]2[C@@H]3CC=C4C[C@@H](O)CC[C@]4(C)[C@H]3CC[C@@]21C`, above 10000 nM; with `COc1cc(C(=O)O[C@H]2[C@H](O[C@@H]3[C@@H](OC(C)=O)[C@H](O[C@H]4C[C@H]5[C@@H]6CC=C7C[C@@H](O)CC[C@]7(C)[C@H]6CC[C@]5(C)[C@@]4(O)[C@H](C)C(=O)CCC(C)C)OC[C@@H]3O)OC[C@@H](O[C@@H]3O[C@H](CO)[C@@H](O)[C@H](O)[C@H]3O)[C@@H]2O)cc(OC)c1OC`, 14 nM.
The result for `CC(C)CCC(=O)[C@@H](C)[C@@]1(O)[C@@H](O[C@@H]2OC[C@H](O)[C@H](O[C@@H]3OC[C@@H](O)[C@H](O)[C@H]3O)[C@H]2O)C[C@H]2[C@@H]3CC=C4C[C@@H](O)CC[C@]4(C)[C@H]3CC[C@@]21C` reads 190 nM; that for `COc1cccc2c1C(=O)c1c(O)c3c(c(O)c1C2=O)C[C@@](O)(C(=O)CO)C[C@@H]3O[C@H]1C[C@H](N)[C@H](O)[C@H](C)O1` [DOXORUBICIN], 7.2 nM.
The result for `COc1cc([C@@H]2c3cc4c(cc3[C@@H](O[C@@H]3O[C@@H]5CO[C@@H](C)O[C@H]5[C@H](O)[C@H]3O)[C@H]3COC(=O)[C@H]23)OCO4)cc(OC)c1O` [ETOPOSIDE] reads 25 nM; that for `CN(Cc1cnc2nc(N)nc(N)c2n1)c1ccc(C(=O)N[C@@H](CCC(=O)O)C(=O)O)cc1` [METHOTREXATE], 12 nM.
